Calls of active or inactive are those of the source.
Assays:
Rattus norvegicus [1] = species: Rattus norvegicus; assay: Evaluated for shock induced suppression of drinking by rat vogel test and number of shocks taken were reported; assay type: functional
How it was run: (§1)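 Rats deprived of water, allowed 4 h drinking, then withdrawn overnight. On test day, free drinking for 30 s, then a mild footshock (0.225 mA, 0.5 s) for every 5 s of accumulated drinking in a 3 min session. Count of shocks taken recorded. Drug given ip to groups of 6-12 rats 30 min before testing; vehicle 1% methyl cellulose in 0.5% saline.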

[2] = tested on: GABA-A receptor; anion channel; assay: Displacement of [3H]flunitrazepam from GABA-A Benzodiazepine receptor of rat brain membranes (Insoluble); assay type: cell membranes, Membrane
How it was run: (§2)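 Well-washed, frozen rat whole brain membranes incubated with 0.5 nM [3H]flunitrazepam; nonspecific binding defined with 10 µM clonazepam. IC50 from log concentration vs percent inhibition curves, Ki via Cheng-Prusoff; triplicate determinations.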

Mus musculus [3] = assay: Percentage change in seizure threshold by pentylenetetrazole infusion method in mouse at a dose of 30 mg/Kg administered perorally; Inactive; assay type: functional, organism-based
[4] = target: GABA-A receptor; anion channel; assay: Displacement of [3H]flunitrazepam from GABA-A Benzodiazepine receptor of rat brain membranes; assay type: cell membranes, Membrane; how it was run: as §2
Mus musculus [5] = assay: Percent of mice not grasping wire at a dose of 30 mg/Kg administered intraperitoneally in horizontal wire test; Inactive; assay type: functional, organism-based
Mus musculus [6] = assay: Percentage change in seizure threshold by pentylenetetrazole infusion method in mouse at a dose of 100 mg/Kg administered perorally; assay type: functional
Mus musculus [7] = assay: Percentage change in seizure threshold by anti-pentylenetetrazole test in mouse at a dose of 30 mg/Kg administered perorally; Inactive; assay type: functional, organism-based
Mus musculus [8] = assay: Percentage change in seizure threshold by pentylenetetrazole infusion method in mouse at a dose of 30 mg/Kg administered perorally; assay type: functional
Mus musculus [9] = assay: Percentage change in seizure threshold by anti-pentylenetetrazole test in mouse at a dose of 30 mg/Kg administered perorally; assay type: functional
Rattus norvegicus [10] = assay: Compound was administered at a dose of 2.5 mg/Kg intraperitoneally and was evaluated for shock induced suppression of drinking by rat vogel test and number of shocks taken were reported; assay type: functional
How it was run: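 Rats had water for a 4-h period, then water was withdrawn overnight. On test day, after 30 s of free drinking, a 0.225 mA footshock lasting 0.5 s was given for every 5 s of accumulated drinking in a 3-min session. Drug was given ip to groups of 6-12 rats 30 min before testing. Vehicle controls received 1% methyl cellulose in 0.5% saline. Read-out was the number of shocks taken.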

Mus musculus [11] = assay: Compound was evaluated for horizontal wire test and percent of mice not grasping wire, it was administered intraperitoneally; conditions: ip
Mus musculus [12] = assay: Effective dose required for the percentage change in seizure threshold by anti-pentylenetetrazole test in mouse when administered perorally; assay type: functional; conditions: po
How it was run: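 Male CD-1 mice (18-24 g), groups of 10, dosed orally 60 min before testing. Lightly restrained mice received PTZ (8 mg/mL) by tail-vein infusion at 0.5 mL/min. Time to tonic hindlimb extension was converted to a PTZ threshold dose (mg/kg). Effect was expressed as % change in seizure threshold versus controls, with a two-tailed Student's t test.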

Mus musculus [13] = assay: Compound was evaluated for horizontal wire test and percent of mice not grasping wire, it was administered perorally; conditions: po
Mus musculus [14] = assay: Percent of mice not grasping wire at a dose of 30 mg/Kg administered intraperitoneally in horizontal wire test; assay type: functional
[15] = tested on: GABA-A receptor; anion channel; assay: Displacement of [3H]flunitrazepam from GABA-A Benzodiazepine receptor of rat brain membranes (insoluble); assay type: cell membranes, Membrane; how it was run: as §2
Rattus norvegicus [16] = assay: Compound was administered at a dose of 10 mg/Kg intraperitoneally and was evaluated for shock induced suppression of drinking by rat vogel test and number of shocks taken were reported; assay type: functional; how it was run: as §1
Mus musculus [17] = assay: Percent of mice not grasping wire at a dose of 300 mg/Kg administered intraperitoneally in horizontal wire test; assay type: functional
Mus musculus [18] = assay: Percentage change in seizure threshold by anti-pentylenetetrazole test in mouse at a dose of 100 mg/Kg administered perorally; Inactive; assay type: functional, organism-based
Rattus norvegicus [19] = assay: Compound was administered at a dose of 20 mg/Kg intraperitoneally and was evaluated for shock induced suppression of drinking by rat vogel test and number of shocks taken were reported; Inactive; assay type: functional, organism-based; how it was run: as §1

| Structure (SMILES) | No. of shocks (Rattus norvegicus [1]) | Ki [4] [µM] | Activity (Mus musculus [5]) | further results |
| --- | --- | --- | --- | --- |
| COc1c2cnc3ccsc3c2nn1-c1ccc(Cl)cc1 | 13.4 |  |  | Ki [2]: Insoluble; Change (Mus musculus [3]): inactive |
| Cn1cc2ccc3ncc4c(=O)n(-c5ccc(Cl)cc5)[nH]c4c3c2n1 | 7 | 0.00029 | inactive |  |
| Cc1[nH]sc2ncc3c(=O)n(-c4ccc(Cl)cc4)nc3c12 | 11.9 | 0.099 | inactive | Change (Mus musculus [6]): 48% |
| Cn1cc2c(=O)n(-c3ccc(Cl)cc3)nc-2c2sccc21 | 16.8 |  | inactive | Ki [2]: Insoluble; Change (Mus musculus [3]): inactive |
| Cn1ncc2cc3c(cc21)ncc1c(=O)n(-c2ccc(Cl)cc2)[nH]c13 | 9 | 0.014 |  | Change (Mus musculus [7]): inactive |
| O=c1c2c(-c3ccccc3)nc3ccsc3c2[nH]n1-c1ccc(Cl)cc1 | 6.7 | > 1000 |  | Change (Mus musculus [8]): 18% |
| Cn1ncc2c3c(ccc21)ncc1c(=O)n(-c2ccc(Cl)cc2)[nH]c13 | 13 | 0.0024 | inactive | Change (Mus musculus [9]): 37% |
| CN1C(=O)CN=C(c2ccccc2)c2cc(Cl)ccc21 [DIAZEPAM] |  |  |  | No. of shocks (Rattus norvegicus [10]): 21.2; ED50 (Mus musculus [11]): 3.1 mg/kg; ED50 (Mus musculus [12]): 1.5 mg/kg; ED50 (Mus musculus [13]): 3.8 mg/kg |
| Cn1cc2c(ccc3ncc4c(=O)n(-c5ccc(Cl)cc5)[nH]c4c32)n1 | 5.7 | 0.00046 | inactive | Change (Mus musculus [7]): inactive |
| Cc1nc2ccsc2c2[nH]n(-c3ccc(Cl)cc3)c(=O)c12 | 6.1 | 1 |  | Change (Mus musculus [6]): 57% |
| Cn1c2ccccc2c2ncc3c(=O)n(-c4ccc(Cl)cc4)[nH]c3c21 | 10 |  |  | Activity (Mus musculus [14]): 25%; Ki [15]: Insoluble |
| O=C1C2C=Nc3ccccc3C2=NN1c1ccc(Cl)cc1 (centres undefined) [CGS-9896] |  | 0.00035 |  | No. of shocks (Rattus norvegicus [16]): 12.7; ED50 (Mus musculus [12]): 3.5 mg/kg; Activity (Mus musculus [17]): 30% |
| CCc1cc2c(ncc3c(=O)n(-c4ccc(Cl)cc4)[nH]c32)s1 | 14.4 | 0.0018 | inactive | Change (Mus musculus [3]): inactive |
| O=c1c2cnc3c4ccccc4sc3c2[nH]n1-c1ccc(Cl)cc1 | 14.1 | 0.81 | inactive | Change (Mus musculus [3]): inactive |
| O=c1c2cnc3ccsc3c2[nH]n1-c1ccc(Cl)cc1 | 14 | 0.00046 | inactive | Change (Mus musculus [18]): inactive |
| Cn1cnc2c3c(ccc21)ncc1c(=O)n(-c2ccc(Cl)cc2)[nH]c13 | 12 | 0.0018 | inactive |  |
| Clc1ccc(-n2nc3c(cnc4ccsc43)c2Cl)cc1 | 13.7 |  |  | Ki [15]: Insoluble; Change (Mus musculus [3]): inactive |
| Oc1c2cnc3cscc3c2nn1-c1ccc(Cl)cc1 | 17 | 0.00032 | inactive | Change (Mus musculus [9]): 47% |
| Cn1ncc2ccc3ncc4c(=O)n(-c5ccc(Cl)cc5)[nH]c4c3c21 | 13 | 0.012 | inactive | Change (Mus musculus [7]): inactive |
| Cc1ccc2c(ncc3c(=O)n(-c4ccc(Cl)cc4)[nH]c32)n1 |  | 11 |  | No. of shocks (Rattus norvegicus [19]): inactive; Change (Mus musculus [18]): inactive |
| Cn1c2c(cnc3ccsc32)c(=O)n1-c1ccc(Cl)cc1 | 8.6 | 2.6 |  | Change (Mus musculus [3]): inactive |
